Source: ChEMBL document CHEMBL4190389, “Synthesis and activity of di- or trisubstituted N-(phenoxyalkyl)- or N-{2-[2-(phenoxy)ethoxy]ethyl}piperazine derivatives on the central nervous system” (Bioorg Med Chem Lett, 2018)

Legend:
Mus musculus [1] = experiment: Antidepressant-like activity in ip dosed Albino Swiss CD-1 mouse assessed as decrease in immobility time administered […] prior to test measured for last 4 mins of 6 mins observation by forced swim test (reference value: 153.9 to 201.9 secs); type: functional
Rattus norvegicus = experiment: Antidepressant-like activity in ip dosed Wistar rat assessed as decrease in immobility time administered 45 mins prior to test measured for last 4 mins of 6 mins observation by forced swim test (reference value: 153.9 to 201.9 secs); type: functional
[2] = biological target: T1, Adrenergic receptor alpha-1 (Rattus norvegicus, UniProt P15823+P23944+P43140); experiment: Displacement of [3H]-prazosin from Wistar rat cerebral cortex membranes alpha1 adrenoceptor by liquid scintillation counting method; design: species or system Membrane
T1 sequence (P15823 whole entry): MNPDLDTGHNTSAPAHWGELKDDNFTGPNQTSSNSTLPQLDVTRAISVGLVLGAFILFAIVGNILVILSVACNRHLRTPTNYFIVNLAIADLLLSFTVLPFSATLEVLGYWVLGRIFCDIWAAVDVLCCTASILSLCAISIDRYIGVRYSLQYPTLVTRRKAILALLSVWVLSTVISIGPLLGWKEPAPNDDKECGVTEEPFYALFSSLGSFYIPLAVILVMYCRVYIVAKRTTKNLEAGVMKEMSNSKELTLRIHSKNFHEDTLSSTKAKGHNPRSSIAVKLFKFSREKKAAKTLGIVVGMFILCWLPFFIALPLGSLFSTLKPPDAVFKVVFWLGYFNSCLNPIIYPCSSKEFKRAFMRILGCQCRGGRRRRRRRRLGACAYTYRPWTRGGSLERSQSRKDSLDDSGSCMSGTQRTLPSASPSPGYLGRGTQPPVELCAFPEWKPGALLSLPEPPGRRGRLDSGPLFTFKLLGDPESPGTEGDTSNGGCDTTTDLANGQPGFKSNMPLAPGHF
T1 sequence (P23944 whole entry): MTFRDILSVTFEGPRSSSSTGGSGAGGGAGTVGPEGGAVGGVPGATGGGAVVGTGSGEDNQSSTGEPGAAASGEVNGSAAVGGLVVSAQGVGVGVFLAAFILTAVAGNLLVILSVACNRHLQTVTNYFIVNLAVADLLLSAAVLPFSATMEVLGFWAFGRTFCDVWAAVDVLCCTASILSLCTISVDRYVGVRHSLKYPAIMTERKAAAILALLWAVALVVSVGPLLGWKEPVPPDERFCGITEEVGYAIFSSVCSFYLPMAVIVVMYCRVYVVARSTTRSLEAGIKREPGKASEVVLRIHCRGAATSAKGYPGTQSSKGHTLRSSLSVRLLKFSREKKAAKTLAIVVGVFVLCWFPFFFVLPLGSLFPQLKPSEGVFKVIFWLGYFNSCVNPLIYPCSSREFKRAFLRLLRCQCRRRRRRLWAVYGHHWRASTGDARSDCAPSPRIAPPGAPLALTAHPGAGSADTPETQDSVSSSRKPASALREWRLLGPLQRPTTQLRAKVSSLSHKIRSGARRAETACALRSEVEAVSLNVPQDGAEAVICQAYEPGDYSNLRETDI
T1 sequence (P43140 whole entry): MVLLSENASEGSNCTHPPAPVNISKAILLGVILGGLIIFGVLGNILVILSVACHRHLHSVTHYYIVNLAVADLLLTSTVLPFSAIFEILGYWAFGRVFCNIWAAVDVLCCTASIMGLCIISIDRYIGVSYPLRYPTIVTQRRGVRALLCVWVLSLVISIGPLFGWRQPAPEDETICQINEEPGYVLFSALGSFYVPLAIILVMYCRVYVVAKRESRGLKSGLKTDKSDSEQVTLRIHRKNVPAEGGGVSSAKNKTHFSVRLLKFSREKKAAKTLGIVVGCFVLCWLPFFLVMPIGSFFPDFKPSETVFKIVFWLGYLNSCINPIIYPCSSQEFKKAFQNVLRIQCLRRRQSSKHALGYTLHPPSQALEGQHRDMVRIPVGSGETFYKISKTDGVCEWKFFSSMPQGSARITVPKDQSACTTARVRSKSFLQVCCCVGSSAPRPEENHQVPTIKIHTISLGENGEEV

Mus musculus [3] = experiment: Anxiolytic-like activity in ip dosed Albino Swiss CD-1 mouse assessed as increase in number of punished crossings administered for 30 mins prior to test measured for 1 min by four-plate test; type: functional
Procedure, shortened: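 Four-plate test in mice, i.p., 30 min before test; vehicle 0.9% NaCl; doses 1.25–10 mg/kg; number of punished crossings counted; mean ± SEM, n = 8–10 mice per group; ANOVA F statistics.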

COc1ccccc1N1CCN(CCOCCOc2c(C)cccc2C)CC1.Cl
ED (Mus musculus [1]): 2.5 mg/kg | ED (Rattus norvegicus): 5 mg/kg | Ki [2]: 23 nM | ED (Mus musculus [3]): 2.5 mg/kg
